Experimental data reported in ChEMBL document CHEMBL3861970, “Penipyridones A-F, Pyridone Alkaloids from Penicillium funiculosum” (J Nat Prod, 2016).
Active and inactive are the calls of the source. No cut-off for these calls is given here.

What was measured:
Assay type in all cases: functional, cell-based
[1] = Cytotoxicity against human K562 cells assessed as growth inhibition after 48 hrs by SRB assay; conditions: K562, 48 h
[2] = Cytotoxicity against human HL60 cells assessed as growth inhibition after 48 hrs by SRB assay; conditions: HL-60, 48 h
[3] = Cytotoxicity against human HeLa cells assessed as growth inhibition after 48 hrs by SRB assay
[4] = Cytotoxicity against human A549 cells assessed as growth inhibition after 48 hrs by SRB assay; conditions: A549, 48 h
HepG2 [5] = experiment: Lipid lowering activity in human HepG2 cells assessed as decrease in oleic acid elicited lipid accumulation at 10 uM treated 12 hrs post oleic acid addition measured 6 hrs post dose by oil-red O staining method
Outline: (§1)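 HepG2 cells (ATCC origin) grown in DMEM with 10% FBS and penicillin/streptomycin to 70–80% confluence. They were loaded with 100 μM oleic acid in DMEM for 12 h, then exposed for 6 h to 10 μM compound, lovastatin as positive control, or oleic acid alone. Read-outs were Oil-Red O staining (n = 8) or TC/TG determination (n = 3). Each experiment was repeated at least three times; means ± SEM.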

HepG2 [6] = experiment: Lipid lowering activity in human HepG2 cells assessed as decrease in total cholesterol level at 10 uM treated 12 hrs post oleic acid addition measured 6 hrs post dose; outline: as §1
HepG2 [7] = experiment: Lipid lowering activity in human HepG2 cells assessed as decrease in triglyceride level at 10 uM treated 12 hrs post oleic acid addition measured 6 hrs post dose; outline: as §1

## CC(C)CC(=O)NC(=O)c1cn(CCO)c([C@@H](O)c2ccccc2)cc1=O
[1]
  IC50: > 50 µM
[2]
  IC50: > 50 µM
[3]
  IC50: > 50 µM
[4]
  IC50: > 50 µM

## CC(=O)O[C@@H](c1ccccc1)c1cc(=O)c(C(=O)NC(=O)CC(C)C)cn1CCO
[1]
  IC50: > 50 µM
[2]
  IC50: > 50 µM
[3]
  IC50: > 50 µM
[4]
  IC50: > 50 µM
HepG2 [5]
  Activity: Active
HepG2 [6]
  Activity: Active
HepG2 [7]
  Activity: Active

## COC(=O)c1c[nH]c([C@@H](O)c2ccccc2)cc1=O
[1]
  IC50: > 50 µM
[2]
  IC50: > 50 µM
[3]
  IC50: > 50 µM
[4]
  IC50: > 50 µM
HepG2 [5]
  Activity: Active
HepG2 [6]
  Activity: Active
HepG2 [7]
  Activity: Active

## NC(=O)c1c[nH]c([C@@H](O)c2ccccc2)cc1=O
[1]
  IC50: > 50 µM
[2]
  IC50: > 50 µM
[3]
  IC50: > 50 µM
[4]
  IC50: > 50 µM
HepG2 [5]
  Activity: Active
HepG2 [6]
  Activity: Active
HepG2 [7]
  Activity: Active

## NC(=O)c1cn(CCO)c([C@@H](O)c2ccccc2)cc1=O
[1]
  IC50: > 50 µM
[2]
  IC50: > 50 µM
[3]
  IC50: > 50 µM
[4]
  IC50: > 50 µM

## CC(C)CC(=O)NC(=O)c1c[nH]c([C@@H](O)c2ccccc2)cc1=O
[1]
  IC50: > 50 µM
[2]
  IC50: > 50 µM
[3]
  IC50: > 50 µM
[4]
  IC50: > 50 µM

## CC(=O)O[C@@H](c1ccccc1)c1cc(=O)c(C(N)=O)cn1CCO
[1]
  IC50: > 50 µM
[2]
  IC50: > 50 µM
[3]
  IC50: > 50 µM
[4]
  IC50: > 50 µM
HepG2 [5]
  Activity: Active
HepG2 [6]
  Activity: Active
HepG2 [7]
  Activity: Active
